Experimental data as given in ChEMBL document CHEMBL1148053, “(+)-(S)-dihydroaeruginoic acid, an inhibitor of Septoria tritici and other phytopathogenic fungi and bacteria, produced by Pseudomonas fluorescens” (1994).

Legend:
[1] = test system: Rhizoctonia solani; assay: Antifungal activity against Rhizoctonia solani DL5588 assessed as colony reduction at 100 ug/disk after 2 to 6 days by paper disk agar diffusion method relative to control; format: functional; set-up: scale not given: the % may be the effect or the level left
Procedure, shortened: (§1)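 Tested on one-fourth-strength potato dextrose agar. A 5-mm mycelial agar plug from the colony edge was placed at the dish centre. A 6-mm disc with the compound in Me₂CO and an Me₂CO-only control disc were set on opposite sides, each 30 mm from the plug. After 2-6 days, colony radii were measured along the line joining the discs. Values are the mean of nine (3 weighings × 3 discs), analysed by two-way ANOVA.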

[2] = test system: Rhizoctonia solani; assay: Antifungal activity against Rhizoctonia solani DL5588 assessed as colony reduction at 200 ug/disk after 2 to 6 days by paper disk agar diffusion method relative to control; format: functional; set-up: scale not given: the % may be the effect or the level left; procedure, shortened: as §1
[3] = test system: Globisporangium ultimum; assay: Antifungal activity against Pythium ultimum RG-5601 assessed as colony reduction at 100 ug/disk after 2 to 6 days by paper disk agar diffusion method relative to control; format: functional; set-up: scale not given: the % may be the effect or the level left
Procedure, shortened: (§2)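 Paper-disc agar-diffusion on one-fourth-strength PDA. Mycelial agar plug (5 mm) from culture edge placed at plate centre; 6-mm disc loaded with compound in Me2CO and Me2CO-only control disc set on opposite sides, each 30 mm from plug. After 2-6 days (per growth rate), colony radii measured along line joining disc centres. Three separate weighings × three discs (nine) per organism; two-way ANOVA.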

[4] = test system: Globisporangium ultimum; assay: Antifungal activity against Pythium ultimum RG-5601 assessed as colony reduction at 200 ug/disk after 2 to 6 days by paper disk agar diffusion method relative to control; format: functional; set-up: scale not given: the % may be the effect or the level left; procedure, shortened: as §2
[5] = test system: Botrytis cinerea; assay: Antifungal activity against Botrytis cinerea DL6050 assessed as colony reduction at 100 ug/disk after 2 to 6 days by paper disk agar diffusion method relative to control; format: functional; set-up: scale not given: the % may be the effect or the level left; procedure, shortened: as §1
[6] = test system: Botrytis cinerea; assay: Antifungal activity against Botrytis cinerea DL6050 assessed as colony reduction at 200 ug/disk after 2 to 6 days by paper disk agar diffusion method relative to control; format: functional; set-up: scale not given: the % may be the effect or the level left; procedure, shortened: as §1
[7] = test system: Athelia rolfsii; assay: Antifungal activity against Sclerotium rolfsii RG-1984 assessed as colony reduction at 100 ug/disk after 2 to 6 days by paper disk agar diffusion method relative to control; format: functional, Agroathelia rolfsii; set-up: scale not given: the % may be the effect or the level left; procedure, shortened: as §2
[8] = test system: Athelia rolfsii; assay: Antifungal activity against Sclerotium rolfsii RG-1984 assessed as colony reduction at 200 ug/disk after 2 to 6 days by paper disk agar diffusion method relative to control; format: functional, Agroathelia rolfsii; set-up: scale not given: the % may be the effect or the level left; procedure, shortened: as §2
[9] = test system: Colletotrichum gloeosporioides; assay: Antifungal activity against Colletotrichum gloeosporioides DL5605 assessed as colony reduction at 100 ug/disk after 2 to 6 days by paper disk agar diffusion method relative to control; format: functional; set-up: scale not given: the % may be the effect or the level left; procedure, shortened: as §1
[10] = test system: Colletotrichum gloeosporioides; assay: Antifungal activity against Colletotrichum gloeosporioides DL5605 assessed as colony reduction at 200 ug/disk after 2 to 6 days by paper disk agar diffusion method relative to control; format: functional; set-up: scale not given: the % may be the effect or the level left; procedure, shortened: as §1
[11] = test system: Fusarium oxysporum; assay: Antifungal activity against Fusarium oxysporum Fo0593-22 assessed as colony reduction at 100 ug/disk after 2 to 6 days by paper disk agar diffusion method relative to control; format: functional; set-up: scale not given: the % may be the effect or the level left; procedure, shortened: as §1
[12] = test system: Fusarium oxysporum; assay: Antifungal activity against Fusarium oxysporum Fo0593-22 assessed as colony reduction at 200 ug/disk after 2 to 6 days by paper disk agar diffusion method relative to control; format: functional; set-up: scale not given: the % may be the effect or the level left; procedure, shortened: as §1
[13] = test system: Bacillus subtilis; assay: Antibacterial activity against Bacillus subtilis Bs1091 at 100 ug/disk by paper disk agar diffusion method; format: functional; conditions: read-out: IZ
Procedure, shortened: (§3)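 Paper-disc agar-diffusion assay on Luria agar (tryptone, yeast extract, NaCl, agar), the medium used for maintaining and testing the bacteria. The compound was dissolved in Me₂CO and absorbed onto 6-mm paper discs at the stated amount per disc. Three separately weighed solutions were used, with three discs each, giving nine measurements per organism.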

[14] = test system: Bacillus subtilis; assay: Antibacterial activity against Bacillus subtilis Bs1091 at 200 ug/disk by paper disk agar diffusion method; format: functional; conditions: read-out: IZ; procedure, shortened: as §3
[15] = test system: Pantoea agglomerans; assay: Antibacterial activity against Erwinia herbicola SM-824 at 100 ug/disk by paper disk agar diffusion method; format: functional; conditions: read-out: IZ; procedure, shortened: as §3
[16] = test system: Pantoea agglomerans; assay: Antibacterial activity against Erwinia herbicola SM-824 at 200 ug/disk by paper disk agar diffusion method; format: functional; conditions: read-out: IZ; procedure, shortened: as §3
[17] = test system: Staphylococcus; assay: Antibacterial activity against Staphylococcus albus Sal1091-4 at 100 ug/disk by paper disk agar diffusion method; format: functional; conditions: read-out: IZ; procedure, shortened: as §3
[18] = test system: Staphylococcus; assay: Antibacterial activity against Staphylococcus albus Sal1091-4 at 200 ug/disk by paper disk agar diffusion method; format: functional; conditions: read-out: IZ; procedure, shortened: as §3
[19] = test system: Pseudomonas fluorescens; assay: Antibacterial activity against Pseudomonas fluorescens PFM2 at 100 ug/disk by paper disk agar diffusion method; format: functional; conditions: read-out: IZ; procedure, shortened: as §3
[20] = test system: Pseudomonas fluorescens; assay: Antibacterial activity against Pseudomonas fluorescens PFM2 at 200 ug/disk by paper disk agar diffusion method; format: functional; conditions: read-out: IZ; procedure, shortened: as §3
[21] = test system: Zymoseptoria tritici; assay: Antifungal activity against Septoria tritici ISR-SE93 assessed as diameter of zone of inhibition at 100 ug/disk after 2 to 6 days by paper disk agar diffusion method; conditions: read-out: IZ
[22] = test system: Zymoseptoria tritici; assay: Antifungal activity against Septoria tritici ISR-SE93 assessed as diameter of zone of inhibition at 200 ug/disk after 2 to 6 days by paper disk agar diffusion method; conditions: read-out: IZ

| Structure (SMILES) | Activity [1] | Activity [2] | Activity [3] | Activity [4] | Activity [5] | Activity [6] | Activity [7] | Activity [8] | Activity [9] | Activity [10] | Activity [11] | Activity [12] | zone of inhibition at 100 µg/disc [13] | zone of inhibition at 200 µg/disc [14] | zone of inhibition at 100 µg/disc [15] | zone of inhibition at 200 µg/disc [16] | zone of inhibition at 100 µg/disc [17] | zone of inhibition at 200 µg/disc [18] | zone of inhibition at 100 µg/disc [19] | zone of inhibition at 200 µg/disc [20] | further results |
| --- | --- | --- | --- | --- | --- | --- | --- | --- | --- | --- | --- | --- | --- | --- | --- | --- | --- | --- | --- | --- | --- |
| O=C(O)[C@H]1CSC(c2ccccc2O)=N1 | 1% | 5% | 22% | 43% | 27% | 43% | 32% | 53% | 8% | 10% | 8% | 15% | 10.8 mm | 13.3 mm | 6.7 mm | 8.7 mm | 20.2 mm | 26.2 mm | 0 mm | 0 mm | zone of inhibition at 100 µg/disc [21]: 0 mm; zone of inhibition at 200 µg/disc [22]: 13 mm |
| O=C(O)[C@@H]1CSC(c2ccccc2O)=N1 | 6% | 17% | 12% | 33% | 36% | 46% | 32% | 52% | 8% | 9% | 5% | 11% | 14.9 mm | 19.7 mm | 8.2 mm | 10.4 mm | 22 mm | 28.2 mm | 0 mm | 0 mm | zone of inhibition at 100 µg/disc [21]: 0 mm; zone of inhibition at 200 µg/disc [22]: 13 mm |
